Measured values published in paper PMC11844196 (Journal of Experimental Pharmacology, 2025).

Columns and labels:
MDA-MB-231 cells = test: PrestoBlue cytotoxicity assay; type: cell-based; conditions: Homo sapiens, MDA-MB-231, 24 h, read-out: IC50 Value MDA-MB-231
Method in brief: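 Cells plated at 10,000 cells/well and incubated 24 h at 37°C, 5% CO2. MCF 10A were grown in MEBM to 70–80% confluency. Treated for 24 h with eight concentrations (250, 125, 62.5, 31.25, 15.625, 7.8125, 3.9, 1.95 µg/mL) in three parallel experiments, with cisplatin as positive control.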

MCF7 cells = test: Cell morphology after treatment; type: cell-based, human

CC[C@H](CC[C@@H](C)[C@H]1CC[C@H]2[C@@H]3CC=C4C[C@@H](O)CC[C@]4(C)[C@H]3CC[C@]12C)C(C)C [β-sitosterol]
IC50 (MDA-MB-231 cells): > 250 µg/mL | Cell morphology (apoptosis signs) (MCF7 cells): cell blebbing indicative of apoptotic process
